The source made the active and inactive calls. The rule behind the calls is not given here. Some results are limits rather than exact numbers.

For series [1], the target named is T1, Leukotriene B4 receptor 2 (Homo sapiens, UniProt Q9NPC1).
T1 sequence (Q9NPC1 whole entry): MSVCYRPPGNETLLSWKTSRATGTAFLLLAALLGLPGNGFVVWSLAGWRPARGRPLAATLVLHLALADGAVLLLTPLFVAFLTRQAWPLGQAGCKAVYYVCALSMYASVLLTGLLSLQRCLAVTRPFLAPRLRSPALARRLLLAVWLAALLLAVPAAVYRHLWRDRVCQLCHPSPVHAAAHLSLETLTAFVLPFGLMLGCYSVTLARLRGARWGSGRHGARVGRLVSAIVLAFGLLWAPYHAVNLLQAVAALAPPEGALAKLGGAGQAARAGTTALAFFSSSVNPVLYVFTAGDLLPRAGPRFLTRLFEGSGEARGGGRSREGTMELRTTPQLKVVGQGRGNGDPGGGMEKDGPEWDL
Kind of series: Agonist activity at human BLT2 overexpressed in CHO-K1 cells assessed as accumulation of inositol monophosphate measured after 90 mins by HTRF assay. It is filed as functional, cell-based. For orientation: In TR-FRET formats the signal depends on donor and acceptor labels being close together.

The target of series [2] is T2, Type-1 angiotensin II receptor (Homo sapiens, UniProt P30556).
T2 sequence (P30556 whole entry): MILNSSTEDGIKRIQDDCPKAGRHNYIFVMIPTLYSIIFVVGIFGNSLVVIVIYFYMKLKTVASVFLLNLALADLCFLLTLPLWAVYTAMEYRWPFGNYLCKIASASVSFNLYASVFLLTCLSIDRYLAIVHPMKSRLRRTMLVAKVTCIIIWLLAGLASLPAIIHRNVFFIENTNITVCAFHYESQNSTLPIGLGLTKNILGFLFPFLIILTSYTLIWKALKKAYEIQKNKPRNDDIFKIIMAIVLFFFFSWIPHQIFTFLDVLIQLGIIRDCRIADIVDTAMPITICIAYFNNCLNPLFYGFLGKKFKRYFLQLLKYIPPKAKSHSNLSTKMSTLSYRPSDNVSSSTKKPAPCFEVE
The series is described as follows: Antagonist activity at human AT1 overexpressed in CHO-K1 cells in presence of 10 nM [Val5-angiotensin II measured after 90 mins by HTRF based IP-one assay. It is filed as functional, cell-based. A digest of the protocol: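 IP-One assay in antagonist mode, [Val⁵]-angiotensin II held constant at 10 nM; IP-1 accumulation read out. IC₅₀ with SEM from at least two runs (n = 2).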

The target in series [3] is Leukotriene B4 receptor 1 (Homo sapiens) (UniProt Q15722). The series is described as follows: Agonist activity at human BLT1 overexpressed in CHO-K1 cells assessed as accumulation of inositol monophosphate measured after 90 mins by HTRF assay. It is filed as functional, cell-based. A digest of the protocol:
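IP-One accumulation assay run in agonist mode, read-out inositol monophosphate as a measure of Gq activation; LTB₄ as reference agonist and positive control. EC₅₀ determinations done at least twice (n = 2).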

A further series relates to HepG2. The series is described as follows: (§1) Cytotoxicity against human HepG2 cells assessed as cell survival rate at 50 uM measured after 3 days by Celltiter-glo assay relative to control. It is filed as cell-based. The conditions noted are these: hepg2, 72 h, 50 µM. The method, boiled down: (§2)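 Hep-G2 cells exposed to 50 μM compound for 3 days; ATP content measured by CellTiter-Glo luminescence as an index of metabolic activity and survival; live rate expressed as percent of DMSO control.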
For orientation: ATP-based viability assays read luminescence as a measure of living cells.

Series [4] deals with HCT-116. Kind of series: Induction of cell proliferation in human HCT-116 cells at 0.03 uM measured after 24 hrs by celltiter blue reagent based fluorescent assay. It is filed as functional. The method, boiled down:
(§3)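 HCT116 seeded at 5 × 10³ cells/well, grown 72 h, then treated 24 h with compound alone or with BLT2 antagonist Ly255283 (1 μM); CellTiterBlue added for the final 4 h, resorufin fluorescence read. Mean ± SEM, n = 3.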
For orientation: Alamar Blue is a resazurin reagent that responds to reducing activity.

Series [5] can be described thus: as §1. It is filed as cell-based. Particulars: HepG2 cells, read-out: Activity. A digest of the protocol:
as §2

Series [6] relates to HCT-116. The series is described as follows: Induction of cell proliferation in human HCT-116 cells at 0.1 to 1 uM measured after 24 hrs by celltiter blue reagent based fluorescent assay. It is filed as functional. A digest of the protocol: as §3

Leukotriene B4 receptor 1 (Homo sapiens), sequence (Q15722 whole entry): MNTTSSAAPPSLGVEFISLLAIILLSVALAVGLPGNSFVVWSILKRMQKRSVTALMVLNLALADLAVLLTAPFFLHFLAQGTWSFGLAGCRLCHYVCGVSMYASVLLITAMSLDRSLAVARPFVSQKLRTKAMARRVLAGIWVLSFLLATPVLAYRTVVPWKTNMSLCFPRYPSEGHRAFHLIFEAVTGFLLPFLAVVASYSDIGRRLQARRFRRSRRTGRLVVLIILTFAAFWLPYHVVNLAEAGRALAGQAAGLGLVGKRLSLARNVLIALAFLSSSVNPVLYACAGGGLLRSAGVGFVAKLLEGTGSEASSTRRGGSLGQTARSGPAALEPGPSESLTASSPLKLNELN

In the case of `CCOc1nc2cccc(C(=O)O)c2n1Cc1ccc(-c2ccccc2-c2noc(=O)[nH]2)cc1` [AZILSARTAN], the EC50 entry in series [1] (cho-k1) is on record as “Not Active”.

Consider `CCCCC1=NC(C)(C(C)C)C(=O)N1Cc1ccc(-c2ccccc2-c2nnn[nH]2)cc1` (stereo not given), for which, in series [1] (read-out: EC50), the EC50 amounted to 0.0676 µM. Moreover, the IC50 in series [2] (read-out: IC50) came to 0.015 µM. Besides, the result in series [3] was inactive. Besides, the Activity entry with HepG2 is listed as “Non-Toxic”. The outcome in the series with HCT-116 [4] was Active.

Turning to `O=C(O)c1ccccc1-c1ccc(CN2C(=O)C3(CCCC3)N=C2c2ccccc2)cc1`, the EC50 entry in series [1] (cho-k1) is reported as “Not Active”. Moreover, the IC50 in series [2] (read-out: IC50) was greater than 10 µM. Further, the outcome in series [3] was inactive. Also, the Activity result with HepG2 is “Non-Toxic”.

For `CCCCC(=O)N(Cc1ccc(-c2ccccc2C(=O)O)cc1)c1ccccc1`, the outcome with HCT-116 [4] was Active.

In the case of `CCCC[C@@H]1N(Cc2ccc(-c3ccccc3-c3nnn[nH]3)cc2)C(=O)[C@@H]2CCCN12`, the EC50 entry in series [1] (cho-k1) was “Not Active”. Also, the IC50 in series [2] (read-out: IC50) stood at 1.01 µM. Besides, the outcome in series [3] was inactive. Besides, the viability at 72 h, 50 µM in series [5] was found to be 89%.

In the case of `O=C(O)Cn1c2c(c3cc(F)ccc31)CN(C(=O)c1cccc3ccccc13)CC2` [SETIPIPRANT], in series [1] (cho-k1), the half-maximal effective concentration (EC50) result was “Not Active”.

`CCCCC1=NC(C)(C)C(=O)N1Cc1ccc(-c2ccccc2-c2nnn[nH]2)cc1`: the 50% effective concentration (EC50) in series [1] (read-out: EC50) stood at 8.14 µM. The IC50 in series [2] (read-out: IC50) is 0.032 µM. For the same molecule, in series [3], the outcome was inactive. The viability at 72 h, 50 µM in series [5] came to 56%.

Take `CCCCC1NC(=O)C2(CCCC2)N1Cc1ccc(-c2ccccc2C(=O)O)cc1` (stereo not given): the EC50 in series [1] (read-out: EC50) is 24.2 µM. Also, in series [2] (read-out: IC50), the IC50 worked out at 7.75 µM. In addition, the result in series [3] was inactive. In the series with HepG2, the Activity entry is reported as “Non-Toxic”.

On to `CSc1ccc(C(=O)/C=C/c2cc(C)c(OC(C)(C)C(=O)O)c(C)c2)cc1` [ELAFIBRANOR], for which the EC50 result in series [1] (cho-k1) is listed as “Not Active”.

On to `CCCCC1(C2CCCC2)Cc2cc(OCCCC(=O)O)c(Cl)c(Cl)c2C1=O` (stereo not given), for which the EC50 entry in series [1] (cho-k1) is on record as “Not Active”.

With `CCCCC1=NC(C)(c2ccccc2)C(=O)N1Cc1ccc(-c2ccccc2-c2nnn[nH]2)cc1` (stereo not given), in series [1] (read-out: EC50), the EC50 stood at 0.55 µM. In series [2] (read-out: IC50), the half-maximal inhibitory concentration (IC50) was found to be 0.025 µM. In series [3], the outcome was inactive. The viability at 72 h, 50 µM in series [5] stood at 56%.

On to `CCc1cc(C(C)=O)c(O)cc1OCCCCCC(C)(C)c1nn[nH]n1`, for which the result with HCT-116 [6] was inactive.

For `CCCCC1=NC2(CCCCC2)C(=O)N1Cc1ccc(-c2ccccc2C(=O)O)cc1`, the EC50 in series [1] (read-out: EC50) was 0.86 µM. The IC50 in series [2] (read-out: IC50) was determined as 0.155 µM. Besides, the result in series [3] was inactive.

Regarding `CCOc1nc2cccc(C(=O)O)c2n1Cc1ccc(-c2ccccc2-c2nnn[nH]2)cc1`, the EC50 in series [1] (read-out: EC50) worked out at 15 µM.

`CCCCC1=NC2(CCCC2)C(=O)N1Cc1ccc(-c2ccccc2C(=O)O)cc1`: the IC50 in series [2] (read-out: IC50) was determined as 0.19 µM.

`CCCCC(=O)N(Cc1ccc(-c2ccccc2-c2nnn[nH]2)cc1)[C@H](C(=O)O)C(C)C`: the EC50 in series [1] (read-out: EC50) stood at 16 µM.

`O=C(O)c1ccccc1-c1ccc(CN2C(=O)C3(CCCC3)N=C2Cc2ccccc2)cc1`: in series [2] (read-out: IC50), the IC50 was 8.65 µM. The viability at 72 h, 50 µM in series [5] is 79%.

Consider `O=C(O)COc1ccc(C(=O)c2cccs2)c(Cl)c1Cl`, for which the EC50 result in series [1] (cho-k1) is “Not Active”.

With `CCCCC1NC(C)(C)C(=O)N1Cc1ccc(-c2ccccc2-c2nnn[nH]2)cc1` (stereo not given), the IC50 in series [2] (read-out: IC50) is 0.39 µM. Moreover, in series [5], the viability at 72 h, 50 µM worked out at 77%.

Consider `C[C@H](CCC(=O)O)[C@H]1CC[C@H]2[C@@H]3[C@H](O)C[C@@H]4C[C@H](O)CC[C@]4(C)[C@H]3CC[C@]12C` [CHENODIOL], for which the EC50 entry in series [1] (cho-k1) is on record as “Not Active”.

Take `CCCCC1=NC2(CCCC2)C(=O)N1Cc1ccc(-c2ccccc2-c2nnn[nH]2)cc1` [IRBESARTAN]: the EC50 in series [1] (read-out: EC50) came out at 0.41 µM. Moreover, the result in series [3] was inactive. The molecule also came in with an Activity in the series on HCT-116 [4] of 88%.

On to `O=C(O)c1ccccc1-c1ccc(CN2C(=O)C3(CCCC3)N=C2CCc2ccccc2)cc1`, for which, in series [1] (cho-k1), the EC50 result was “Not Active”. Moreover, in series [2] (cho-k1), the IC50 result is on record as “Not Active”. Also, the outcome in series [3] was inactive. The Activity entry with HepG2 is reported as “Non-Toxic”.

Turning to `CC(C(=O)O)c1ccc2c(c1)CC(=O)c1ccccc1S2` (stereo not given) [ZALTOPROFEN], in series [1] (cho-k1), the EC50 result was “Not Active”.

Turning to `CCCC[C@H]1N(Cc2ccc(-c3ccccc3-c3nnn[nH]3)cc2)C(=O)[C@H]2CCCN21`, the EC50 in series [1] (read-out: EC50) was found to be 7.5 µM. The IC50 in series [2] (read-out: IC50) came to 10 µM. Moreover, the result in series [3] was inactive. Further, in series [5], the viability at 72 h, 50 µM is 88%.

The EC50 is the concentration that produces a half-maximal response. The IC50 is the concentration at which inhibition is half-maximal.

Values taken from ChEMBL document CHEMBL4837242, “Discovery of Irbesartan Derivatives as BLT2 Agonists by Virtual Screening” (ACS Med Chem Lett, 2021).
